≈ marks a conversion by molar mass, not a printed value. Calls of active or inactive are those of the source. The calls are words filed in the database; no cut-off is given here.
Tests used:
Escherichia coli [1] = assay: Antibacterial activity against Escherichia coli ATCC D21 after 18 to 20 hrs at pH 7.5; type: functional, organism-based
Procedure, shortened: (§1)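 Broth microdilution in LB: bacterial suspension at 10^6 CFU/mL mixed 1:1 with serial 2-fold peptide dilutions, made from a 1 mg/mL aqueous stock. Strains were E. coli ATCC D21 and S. aureus ATCC 6538P. MIC was the lowest concentration with no growth after 18–20 h. Values are averages of duplicate experiments.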

Staphylococcus aureus [2] = assay: Antibacterial activity against Staphylococcus aureus ATCC 6538P after 18 to 20 hrs at pH 7.5; type: functional, organism-based; procedure, shortened: as §1
Aspergillus fumigatus [3] = assay: Induction of membrane depolarization in Aspergillus fumigatus at 1.56 to 100 uM at pH 7.5 by DiSC3(5)-based fluorescence assay; type: functional, organism-based
Procedure, shortened: (§2)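 A. fumigatus was pregrown 20 h at 35 °C from 2 × 10^3 CFU/mL in RPMI/MOPS (pH 7.4 or 5.5). Cells were loaded with DiSC3(5) at 0.2 μM final in sodium phosphate buffer (pH 5.5 or 7.5) for 15 min. Peptides were added at 1.56–100 μM final, and fluorescence (ex 640/em 660 nm) was read after 1 h.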

Candida albicans [4] = assay: Antifungal activity against Candida albicans ATCC 10231 after 48 hrs at pH 5.5; type: functional; settings: ATCC 10231, 48 h
Procedure, shortened: (§3)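 The method followed CLSI M38-A2 (Aspergillus) or M27-A3. Medium was RPMI 1640 with 0.165 M MOPS and L-glutamine, without NaHCO3, at pH 5.5 or 7.5. Inoculum of 2 × 10^3 CFU/mL was mixed 1:1 with serial 2-fold peptide dilutions. Incubation was at 35 °C: 48 h for A. fumigatus and C. albicans, 72 h for C. neoformans. MIC was read by eye as no growth. Values are averages of duplicates.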

Staphylococcus aureus [5] = assay: Antibacterial activity against Staphylococcus aureus ATCC 6538P after 18 to 20 hrs at pH 5.5; type: functional, organism-based; procedure, shortened: as §1
Aspergillus fumigatus [6] = assay: Antifungal activity against Aspergillus fumigatus ATCC 26430 after 48 hrs at pH 5.5; type: functional; settings: ATCC 26430, 48 h; procedure, shortened: as §3
Cryptococcus neoformans [7] = assay: Antifungal activity against Cryptococcus neoformans ATCC MYA422 after 72 hrs at pH 7.5; type: functional; settings: ATCC MYA422, 72 h; procedure, shortened: as §3
Candida albicans [8] = assay: Antifungal activity against Candida albicans ATCC 10231 after 48 hrs at pH 7.5; type: functional; settings: ATCC 10231, 48 h; procedure, shortened: as §3
Aspergillus fumigatus [9] = assay: Induction of membrane damage in Aspergillus fumigatus at 1.56 to 100 uM at pH 7.5 by Sytox green-based fluorescence assay; type: functional, organism-based
Procedure, shortened: (§4)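 A. fumigatus at 2 × 10^3 CFU/mL in RPMI/MOPS (pH 7.4 or 5.5) was grown 20 h at 35 °C. Sytox green was added at 0.2 μM final in sodium phosphate buffer (pH 5.5 or 7.5) for 15 min. Peptides were then added at 100–1.56 μM final. Fluorescence (ex 485/em 530 nm) was read after 1 h.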

Cryptococcus neoformans [10] = assay: Antifungal activity against Cryptococcus neoformans ATCC MYA422 after 72 hrs at pH 5.5; type: functional; settings: ATCC MYA422, 72 h; procedure, shortened: as §3
Escherichia coli [11] = assay: Antibacterial activity against Escherichia coli ATCC D21 after 18 to 20 hrs at pH 5.5; type: functional, organism-based; procedure, shortened: as §1
Aspergillus fumigatus [12] = assay: Induction of membrane damage in Aspergillus fumigatus at 1.56 to 100 uM at pH 5.5 by Sytox green-based fluorescence assay; type: functional, organism-based; procedure, shortened: as §4
Aspergillus fumigatus [13] = assay: Antifungal activity against Aspergillus fumigatus ATCC 26430 after 48 hrs at pH 7.5; type: functional; settings: ATCC 26430, 48 h; procedure, shortened: as §3
Aspergillus fumigatus [14] = assay: Induction of membrane depolarization in Aspergillus fumigatus at 1.56 to 100 uM at pH 5.5 by DiSC3(5)-based fluorescence assay; type: functional, organism-based; procedure, shortened: as §2
[15] = Stability of the compound at 1 ug/uL after 2 hrs by RP-HPLC analysis in presence of proteinase K; type: ADME
Procedure, shortened: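 Peptide at 1 μg/μL in PBS (400 μL) mixed with 8 μL proteinase K solution (5 μg/μL; 2% DMSO final). Intact peptide quantified by RP-HPLC on a C4 column, 0.1% TFA water/acetonitrile, 10–90% B over 40 min. Measured against a peptide injection taken before enzyme addition. Melittin served as enzyme-activity control.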

Aspergillus fumigatus [16] = assay: Antifungal activity against Aspergillus fumigatus Af293 infected in immunocompromized ICR mouse assessed as reduction in fungal load in kidney at 4.5 mg/kg, at pH 5.5 it administered on day 1 and 4 measured after 5 days post infection (reference value: 20 to 5400 CFU); type: functional; settings: route endotracheal
[17] = Ratio of LC50 for mouse RAW264.7 cells to MIC for Aspergillus fumigatus ATCC 26430; type: functional
Procedure, shortened: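 LC50: RAW264.7 macrophages in supplemented DMEM, 2 × 10^5 cells/well overnight, then peptide at 3.12–200 μM for 16 h. Viability read by XTT; LC50 from dose–response curves. MIC: CLSI M38-A2 broth microdilution, 2 × 10^3 CFU/mL A. fumigatus ATCC 26430 in RPMI 1640/0.165 M MOPS (pH 5.5 or 7.5). Serial 2-fold dilutions, 35 °C for 48 h, growth scored visually. In vitro values are means of duplicates.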

RAW264.7 = assay: Cytotoxicity against mouse RAW264.7 cells at 200 uM after 16 hrs by XTT assay; type: cell-based; settings: raw264.7, 16 h
Procedure, shortened: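 RAW264.7 macrophages were grown in DMEM with 10% FBS, L-glutamine, pyruvate and nonessential amino acids at 37 °C, 5% CO2. Cells were seeded at 2 × 10^5 per well overnight, then exposed to peptides at 3.12–200 μM for 16 h. Medium was replaced with fresh medium plus XTT reagent. LC50 was taken from dose–viability curves.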

Mus musculus [18] = assay: Toxicity in immunocompromized ICR mouse assessed as weight loss at 9 mg/kg, at pH 5.5 it administered on day 1, 4, 7 and 11 monitored for 28 days; type: organism-based; design: dose 9 mg/kg, route endotracheal; settings: in vivo, inhaled_or_intranasal, pH 5.5, 9 mg/kg, 672 h
Procedure, shortened: (§5)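 Six-week-old female ICR mice (n = 5) were immunosuppressed with cortisone acetate (150 mg/kg in PBS/0.1% Tween 80, s.c.) 4 days before the first dose, on that day, and 2 and 4 days after. Peptide in saline at pH 5.5 was given i.t. on days 1, 4, 7 and 11. Survival, weight, appearance and behaviour were followed for 28 days.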

Aspergillus fumigatus [19] = assay: Antifungal activity against Aspergillus fumigatus Af293 infected in immunocompromized ICR mouse assessed as reduction in fungal load in spleen at 4.5 mg/kg, at pH 5.5 it administered on day 1 and 4 measured after 5 days post infection (reference value: 10 to 140 CFU); type: functional; settings: route endotracheal
Aspergillus fumigatus [20] = assay: Antifungal activity against Aspergillus fumigatus Af293 infected in immunocompromized ICR mouse assessed as reduction in fungal load in lung at 4.5 mg/kg, at pH 5.5 it administered on day 1 and 4 measured after 5 days post infection (reference value: 80 to 12920 CFU); type: functional; settings: route endotracheal
Mus musculus [21] = assay: Toxicity in immunocompromized ICR mouse assessed as visible signs of toxicity at 9 mg/kg, at pH 5.5 it administered on day 1, 4, 7 and 11 monitored for 28 days; type: organism-based; design: dose 9 mg/kg, route endotracheal; settings: in vivo, inhaled_or_intranasal, pH 5.5, 9 mg/kg, 672 h; procedure, shortened: as §5
[22] = Toxicity in human RBC assessed as hemolytic activity at 125 uM at pH 7.5 after 60 mins by spectrophotometry; type: cell-based; settings: erythrocyte, pH 7.5, 1 h
Procedure, shortened: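 Human erythrocytes (4% final) were incubated with peptide in PBS for 60 min at 37 °C. Hemoglobin release was read as supernatant absorbance at 540 nm. PBS alone served as the 0% reference and 1% Triton as the 100% reference. Values are averages of duplicates.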

Row | SMILES | Activity (Aspergillus fumigatus [3]) | MIC (Candida albicans [4]) | MIC (Aspergillus fumigatus [6]) | MIC (Cryptococcus neoformans [7]) | MIC (Candida albicans [8]) | Activity (Aspergillus fumigatus [9]) | MIC (Cryptococcus neoformans [10]) | Activity (Aspergillus fumigatus [12]) | MIC (Aspergillus fumigatus [13]) | Activity (Aspergillus fumigatus [14]) | also measured
1 | CCCCCC(=O)N[C@@H](Cc1cnc[nH]1)C(=O)N[C@@H](Cc1cnc[nH]1)C(=O)N1CCCN(C(=O)[C@H](Cc2cnc[nH]2)NC(=O)[C@H](Cc2cnc[nH]2)NC(=O)CCCCC)Cc2cc(cc(C(N)=O)c2)CN(C(=O)[C@H](Cc2cnc[nH]2)NC(=O)[C@H](Cc2cnc[nH]2)NC(=O)CCCCC)CCC1 | inactive | > 100 µM | > 100 µM | > 100 µM | > 100 µM | inactive | > 100 µM | inactive | > 100 µM | inactive | Activity (Escherichia coli [1]): inactive; Activity (Staphylococcus aureus [2]): inactive; Activity (Staphylococcus aureus [5]): inactive; Activity (Escherichia coli [11]): inactive
2 | CC[C@H](C)[C@H](NC(=O)CN)C(=O)NCC(=O)N[C@@H](C)C(=O)N[C@H](C(=O)N[C@@H](CC(C)C)C(=O)N[C@@H](CCCCN)C(=O)N[C@H](C(=O)N[C@@H](CC(C)C)C(=O)N[C@H](C(=O)N[C@H](C(=O)NCC(=O)N[C@@H](CC(C)C)C(=O)N1CCC[C@H]1C(=O)N[C@@H](C)C(=O)N[C@@H](CC(C)C)C(=O)N[C@H](C(=O)N[C@@H](CO)C(=O)N[C@@H](Cc1c[nH]c2ccccc12)C(=O)N[C@H](C(=O)N[C@@H](CCCCN)C(=O)N[C@@H](CCCNC(=N)N)C(=O)N[C@@H](CCCCN)C(=O)N[C@@H](CCCNC(=N)N)C(=O)N[C@@H](CCC(N)=O)C(=O)N[C@@H](CCC(N)=O)C(N)=O)[C@@H](C)CC)[C@@H](C)CC)[C@@H](C)O)[C@@H](C)O)C(C)C)C(C)C [MELITTIN] | Active |  |  |  |  | Active |  | Active |  | Active | Stability ([15]; 2 h): Unstable
3 | CCCCCCCCCCCCCC(=O)N[C@@H](Cc1c[nH]cn1)C(=O)N[C@@H](Cc1c[nH]cn1)C(=O)N1CCCN(C(=O)[C@H](Cc2c[nH]cn2)NC(=O)[C@H](Cc2c[nH]cn2)NC(=O)CCCCCCCCCCCCC)Cc2cc(cc(C(N)=O)c2)CN(C(=O)[C@H](Cc2c[nH]cn2)NC(=O)[C@H](Cc2c[nH]cn2)NC(=O)CCCCCCCCCCCCC)CCC1 |  | > 100 µM | 3.12 µM (≈ 5.4 µg/mL) | > 100 µM | > 100 µM |  | 3.12 µM (≈ 5.4 µg/mL) |  | > 100 µM |  | CFU (Aspergillus fumigatus [16]): 70; Ratio [17]: 64; Activity (RAW264.7): Non-toxic; Activity (Mus musculus [18]): Non-toxic; remaining at 2 h, 1 ug/uL ([15]; proteinase K, read-out: Stability): 80%; CFU (Aspergillus fumigatus [19]): 20; CFU (Aspergillus fumigatus [20]): 40; Activity (Mus musculus [21]): Non-toxic; Activity [22]: Non-toxic
4 | CCCCCCCCCCCCCCN[C@@H](Cc1cnc[nH]1)C(=O)N[C@@H](Cc1cnc[nH]1)C(=O)O | inactive | > 100 µM | 50 µM (≈ 24.4 µg/mL) | > 100 µM | > 100 µM | inactive | 25 µM (≈ 12.2 µg/mL) | inactive | > 100 µM | inactive | 

Reference: ChEMBL document CHEMBL2016446, “Trivalent ultrashort lipopeptides are potent pH dependent antifungal agents” (J Med Chem, 2012)
